Key:
[1] = target: T1, Prostaglandin G/H synthase 1 (Homo sapiens, UniProt P23219); test: Inhibition of COX-1-mediated TXB2 production in human platelets preincubated for 20 mins prior A23187 stimulation measured after 15 mins by RIA
[2] = target: COX-1/COX-2 (Homo sapiens) (UniProt P35354+P23219); test: Selectivity ratio of IC50 for COX-1-mediated TXB2 production in human platelets to IC50 for COX-2-mediated 6-keto-PGF1alpha production in IL-1beta-induced HUVEC
[3] = target: T2, Prostaglandin G/H synthase 2 (Homo sapiens, UniProt P35354); test: Inhibition of COX-2-mediated 6-keto-PGF1alpha production in IL-1beta-induced HUVEC preincubated for 20 mins prior A23187 stimulation measured after 15 mins by RIA
T2 sequence (P35354 whole entry): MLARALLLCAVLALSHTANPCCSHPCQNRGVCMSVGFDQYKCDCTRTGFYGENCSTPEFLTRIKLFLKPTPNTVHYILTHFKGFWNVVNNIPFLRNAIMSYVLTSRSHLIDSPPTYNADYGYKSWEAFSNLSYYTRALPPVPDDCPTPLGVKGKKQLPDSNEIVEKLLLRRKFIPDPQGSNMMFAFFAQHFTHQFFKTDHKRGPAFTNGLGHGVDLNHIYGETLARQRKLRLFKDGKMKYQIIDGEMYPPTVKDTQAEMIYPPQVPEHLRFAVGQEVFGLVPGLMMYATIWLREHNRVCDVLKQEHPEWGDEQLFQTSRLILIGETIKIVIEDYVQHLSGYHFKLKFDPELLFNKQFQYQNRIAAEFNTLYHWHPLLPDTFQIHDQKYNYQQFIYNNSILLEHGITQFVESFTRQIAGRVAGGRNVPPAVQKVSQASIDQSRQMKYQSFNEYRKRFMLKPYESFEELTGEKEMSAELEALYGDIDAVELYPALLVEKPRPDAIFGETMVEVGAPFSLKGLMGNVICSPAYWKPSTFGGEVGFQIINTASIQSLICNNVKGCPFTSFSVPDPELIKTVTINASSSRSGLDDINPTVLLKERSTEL

Rattus norvegicus = test: Antiinflammatory activity in SPF/VAF Sprague-Dawley rat assessed as inhibition of carrageenan-induced paw oedema at 10 mg/kg, po administered 1 hr prior carrageenan challenge measured after 3 hrs by plethysmometry; type: functional
Procedure, shortened: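 Male SPF/VAF Sprague-Dawley rats (Crj:CD(SD), 5 weeks, 110–130 g), fasted overnight, given carrageenan intraplantarly in the hind paw. Test compound or vehicle (5% (v/v) Tween 80 in distilled water) dosed orally at 1 mL/100 g body weight 1 h before carrageenan. Foot volume read by water-displacement plethysmometer before and 3 h after injection; percent inhibition relative to vehicle group taken as 0%.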

[4] = target: T2, Prostaglandin G/H synthase 2; test: Inhibition of COX-2-mediated PGE2 production in LPS-induced human whole blood after 24 hrs by RIA
Procedure, shortened: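 Heparinized whole blood from healthy adult volunteers mixed with compound in DMSO (0.1–100 µM final; DMSO under 0.1%) and E. coli 0111:B4 LPS (30 µg/mL final), incubated 24 h at 37 °C to induce COX-2; PGE2 synthesis measured; IC50.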

[5] = target: T1, Prostaglandin G/H synthase 1; test: Inhibition of COX-1-mediated TXB2 production in human whole blood after 30 mins post A23187 stimulation by RIA

COX-1/COX-2 (Homo sapiens), sequence (P23219 whole entry, looked up, one chain of several): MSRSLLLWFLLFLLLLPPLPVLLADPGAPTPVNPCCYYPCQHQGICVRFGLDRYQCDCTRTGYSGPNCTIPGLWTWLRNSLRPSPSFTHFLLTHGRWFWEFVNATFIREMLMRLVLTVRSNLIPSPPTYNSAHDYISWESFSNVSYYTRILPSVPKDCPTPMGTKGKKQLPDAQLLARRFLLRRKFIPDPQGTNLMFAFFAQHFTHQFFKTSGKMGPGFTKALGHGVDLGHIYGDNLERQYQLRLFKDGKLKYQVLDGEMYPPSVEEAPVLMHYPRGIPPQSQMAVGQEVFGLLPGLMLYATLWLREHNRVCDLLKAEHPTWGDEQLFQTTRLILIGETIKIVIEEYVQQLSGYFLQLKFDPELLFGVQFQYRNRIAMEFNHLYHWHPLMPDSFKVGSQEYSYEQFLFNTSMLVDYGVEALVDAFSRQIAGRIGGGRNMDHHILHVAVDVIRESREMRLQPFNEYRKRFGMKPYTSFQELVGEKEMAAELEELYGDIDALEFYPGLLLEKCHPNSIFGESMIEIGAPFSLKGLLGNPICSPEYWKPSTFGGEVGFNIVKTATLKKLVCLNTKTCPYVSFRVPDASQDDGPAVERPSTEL
T1 sequence (P23219 whole entry): as the sequence (P23219 whole entry, looked up, one chain of several) above

IC50 [1] [nM] | Ratio IC50 [2] | IC50 [3] [nM] | IC50 [4] [nM] | IC50 [5] [nM] | Compound | inhibition in vivo at 10 mg/kg (Rattus norvegicus) [%]
> 10000 | > 326 | 30.7 | – | – | CCc1cc(C(=O)c2[nH]c3cc(Cl)ccc3c2CC(=O)O)ncc1Cl | –
> 10000 | – | 598 | – | – | CCOc1cnc(C(=O)c2[nH]c3cc(Cl)ccc3c2CC(=O)O)cc1CC | –
849 | 86.5 | 9.81 | 155 | 33500 | Cc1ccnc(C(=O)c2[nH]c3cc(F)ccc3c2CC(=O)O)c1 | 70
> 10000 | – | 421 | 5700 | > 100000 | CCc1ccnc(C(=O)c2[nH]c3ccc(OC(F)(F)F)cc3c2CC(=O)O)c1 | –
882 | – | 15.7 | 1600 | 47000 | CCc1ccc2[nH]c(C(=O)c3cc(C)ccn3)c(CC(=O)O)c2c1 | –
> 10000 | > 78.1 | 128 | 1900 | > 100000 | COc1ccc2c(CC(=O)O)c(C(=O)c3cc(C)ccn3)[nH]c2c1 | –
1000 | – | 39.6 | 1900 | > 100000 | Cc1ccnc(C(=O)c2[nH]c3ccc(OC(F)(F)F)cc3c2CC(=O)O)c1 | –
65.9 | 9.73 | 6.77 | 100 | 7700 | Cc1ccnc(C(=O)c2[nH]c3cc(Cl)c(F)cc3c2CC(=O)O)c1 | –
1510 | – | 41.5 | – | – | Cc1ccnc(C(=O)c2[nH]c3ccc(C(C)(C)C)cc3c2CC(=O)O)c1 | –
150 | 26.4 | 5.68 | 150 | 21400 | Cc1ccnc(C(=O)c2[nH]c3ccc(F)cc3c2CC(=O)O)c1 | –
3050 | 23.8 | 128 | 2200 | > 100000 | COc1ccc2[nH]c(C(=O)c3cc(C)ccn3)c(CC(=O)O)c2c1 | –
> 10000 | – | 414 | – | – | CCc1ccc2c(CC(=O)O)c(C(=O)c3cc(C)ccn3)[nH]c2c1 | –
> 10000 | > 521 | 19.2 | – | – | O=C(O)Cc1c(C(=O)c2cc3c(cn2)CCCC3)[nH]c2cc(Cl)ccc12 | –

From ChEMBL document CHEMBL1949501, “Novel acid-type cyclooxygenase-2 inhibitors: Design, synthesis, and structure-activity relationship for anti-inflammatory drug” (Eur J Med Chem, 2012)
